Compounds with a hit are over-represented: about 1.8% of the library has one in this group of screens.
NOD2 RIPK2 PPI – NOD2-RIPK2 protein interaction inhibition. O43353. CHO BLA complementation NOD2-RIPK2, CCF4 ratio. inhibition, % at 4.98 µM. 0.38% of 360,000 active. AID 624267; in the data active means inhibition above about 21%;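 further: 0% = vehicle only and 100% = reference blocker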
Target sequence (O43353 whole entry, looked up): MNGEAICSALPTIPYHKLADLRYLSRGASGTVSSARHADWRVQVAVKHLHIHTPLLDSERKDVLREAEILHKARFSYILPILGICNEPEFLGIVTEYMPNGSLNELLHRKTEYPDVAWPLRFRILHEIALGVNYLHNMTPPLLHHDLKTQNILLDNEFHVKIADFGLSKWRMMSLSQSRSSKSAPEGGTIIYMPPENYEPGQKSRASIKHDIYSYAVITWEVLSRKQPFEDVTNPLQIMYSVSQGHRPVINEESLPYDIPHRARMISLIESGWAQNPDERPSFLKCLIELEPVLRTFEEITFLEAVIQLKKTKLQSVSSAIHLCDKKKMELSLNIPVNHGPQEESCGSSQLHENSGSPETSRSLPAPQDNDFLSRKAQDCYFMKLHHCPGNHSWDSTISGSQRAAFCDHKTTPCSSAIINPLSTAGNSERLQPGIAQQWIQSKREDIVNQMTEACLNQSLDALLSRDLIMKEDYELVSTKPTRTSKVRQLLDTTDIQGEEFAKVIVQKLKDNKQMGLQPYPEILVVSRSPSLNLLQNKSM
TLR9-MyD88 block – blocks human TLR9 binding to MyD88; CHO BLA complementation TLR9-MyD88, CCF4 FRET ratio; 0.21% of 340,000 active; Q9NR96+Q99836; inhibition, % at 4.98 µM;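 active means inhibition above the mean over all tested compounds plus 3 SD, cut at about 21% in these data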;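 further: 0% = DMSO only wells and 100% = clavulanate BLA inhibitor control wells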
MC4R antag cAMP – human MC4R antagonism in cAMP assay | 0.48% of 360,000 active | inhibition, % at 6.5 µM | P32245 | MC4R-expressing cells, MTII-stimulated cAMP, LANCE TR-FRET;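 active means inhibition above its plate's cutoff, the mean of tested wells on that plate plus 3 SD, cut at about 29% in these data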;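 further: 0% = Melanotan II alone and 100% = Melanotan II plus saturating MCL0020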
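Material – human MC4R-expressing U2OS cells · Repeats – no replicates · Detection – TR-FRET with Eu-cAMP and labeled anti-cAMP, 671 nm · Times – compound 30 min, challenge 1 h, detection 1 h · Compound – single nominal compound dose of 6.5 µM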
MC4R barr agon – human MC4R agonism via beta-arrestin; AID 540308; P32245; 0.98% of 360,000 active; activation, % at 8.9 µM; U2OS MC4R beta-arrestin complementation, luminescence; percent of melanotan II response, DMSO zero;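 active means activation above a per-plate cutoff, the mean activation of sample wells on that plate plus 3 SD, cut at about 8% in these data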
TLR4-MyD88 BLA – inhibitors of human TLR4-MyD88 binding; HeLa CL3-4 TLR4/MyD88 BLA complementation, FRET ratio; 0.18% of 200,000 active; O00206+Q99836; inhibition, % at 8.4 µM; in the data active means inhibition above about 25%;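 further: 0% = vehicle and 100% = reference inhibitor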
TLR4 MyD88 cnf – confirmation of human TLR4-MyD88 binding inhibitors; shares compounds with TLR4-MyD88 BLA; HeLa CL3-4 BLA complementation, CCF4 FRET ratio; inhibition, % at 8.4 µM; 50% of 350 active; AID 941;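 active means mean inhibition across three repeat runs above about 25% carried over from the earlier screen, limit read from the data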;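 further: plate controls were DMSO only for no effect and clavulanic acid blocking BLA at full dose for full effect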
BLA inhibitor ct – counter-screen for TLR4-MyD88 inhibitors: beta-lactamase reporter inhibitors | shares compounds with TLR4-MyD88 BLA | 63% of 350 active | HeLa BLA reporter, CCF4 FRET ratio | inhibition, % at 8.4 µM;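 active means mean inhibition over three repeats above about 26% taken from the earlier screen, limit read from the data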;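 further: HeLa cells stably expressing beta-lactamase reporter as counterscreen for TLR4-MyD88 inhibitors; 0% = DMSO and 100% = clavulanic acid full inhibition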
TLR9-MyD88 conf – TLR9-MyD88 interaction inhibition, confirmation. 51% of 680 active. inhibition, % at 4.98 µM. CHO TLR9/MyD88 BLA complementation, CCF4 FRET ratio. shares compounds with TLR9-MyD88 block;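 active means mean inhibition across three repeats above about 21% taken from the earlier screen, limit read from the data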;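 further: blue over green emission ratio reports constitutive TLR9 MyD88 association via BLA complementation; 0% = DMSO vehicle wells and 100% = clavulanate BLA inhibitor wells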
BLA counter-1 – non-selective beta-lactamase inhibitors in TLR9-MyD88 counter-screen; shares compounds with TLR9-MyD88 block; CHO-BLA cells, CCF4 FRET ratio, BLA reporter; inhibition, % at 4.98 µM; 7% of 680 active;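 active means mean inhibition above a 50% cutoff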;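 further: counterscreen of TLR9-MyD88 hits on CMV-driven BLA in CHO-K1 cells; 0% = DMSO alone and 100% = clavulanate blocking BLA; higher means less blue over green ratio so more BLA blockade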
TLR9 CHO tox – CHO cell toxicity counter-screen for TLR9-MyD88 inhibitors; 39% of 680 active; inhibition, % at 4.98 µM; TLR9-MyD88 CHO cells cytotoxicity, luminescence; shares compounds with TLR9-MyD88 block; in the data active means inhibition above about 11%
U2OS cAMP counter – nonselective cAMP signaling inhibitor, MC4R antagonist counter-screen; 26% of 1,600 active; parental U2OS, forskolin cAMP, LANCE TR-FRET; shares compounds with MC4R antag cAMP; AID 602193; inhibition, % at 6.5 µM;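 active means mean inhibition over triplicates above the low-control well mean plus 3 SD, set per campaign, cut at about 13% in these data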;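 further: signal is single emission at 671 nm which falls as cellular cAMP rises; 0% = forskolin-stimulated wells and 100% = buffer without forskolin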
MC4R cAMP antag – human MC4R cAMP antagonism confirmation; shares compounds with MC4R antag cAMP; MC4R-expressing cells, MTII-stimulated cAMP, TR-FRET; inhibition, % at 6.5 µM; 27% of 1,600 active; AID 602195; in the data active means inhibition above about 29%;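 further: 0% = agonist stimulated wells alone and 100% = agonist stimulated wells plus saturating reference antagonist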
NOD2-RIPK2 conf – confirmation of human NOD2-RIPK2 interaction inhibitors. shares compounds with NOD2 RIPK2 PPI. CHO cells, NOD2-RIPK2 BLA complementation, CCF4 FRET. inhibition, % at 4.98 µM. 70% of 1,200 active;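 active means mean inhibition across replicates above a set limit taken from the earlier primary screen, cut at about 21% in these data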;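 further: 0% = DMSO-only wells and the high end = clavulanate BLA-blocked wells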
BLA counter-2 – NOD2-RIPK2 counterscreen BLA reporter activity | shares compounds with NOD2 RIPK2 PPI | CHO BLA reporter, CCF4 FRET ratio | inhibition, % at 4.98 µM | 57% of 1,200 active | AID 624371;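 active means mean inhibition above the low-control mean inhibition plus three low-control SD, cut at about 11% in these data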;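 further: 0% = DMSO only wells and 100% = clavulanate high control wells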
Numbers without * were called inactive; . = no result given.

SMILES	NOD2 RIPK2 PPI	TLR9-MyD88 block	MC4R antag cAMP	MC4R barr agon	TLR4-MyD88 BLA	TLR4 MyD88 cnf	BLA inhibitor ct	TLR9-MyD88 conf	BLA counter-1	TLR9 CHO tox	NOD2-RIPK2 conf	BLA counter-2	others
S=C(Nc1ccc(Cc2ccncc2)cc1)Nc1cccc(Cl)c1	-7.0	8.0	18.2	-1.8	-11.6	.	.	.	.	.	.	.
CCc1ccc(NC(=O)CNCc2ccc(OC)c(OC)c2)cc1	-5.9	7.9	3.0	0.4	.	.	.	.	.	.	.	.
COc1cc2c3nnc(-c4ccc(F)cc4)c-3cn(Cc3cccc(C)c3)c2cc1OC	55.0*	41.5*	2.2	0.2	44.2*	14.2	59.9*	26.1*	43.7	-1.6	73.1*	75.3*
O=[N+]([O-])c1ccc(N/N=C/c2c[nH]c3ccccc23)cc1	36.5*	44.1*	3.3	-4.9	40.1*	28.4*	52.5*	29.0*	24.0	8.8	45.8*	47.2*
COc1cc2c3nnc(-c4ccc(F)cc4)c-3cn(Cc3ccc(C)cc3)c2cc1OC	50.6*	26.6*	-0.1	0.3	47.7*	25.7*	81.2*	58.7*	61.1*	8.2	84.2*	85.7*
O=C(COC(=O)c1ccco1)Nc1cccc(S(=O)(=O)N2CCOCC2)c1	-1.6	-7.2	3.6	-1.4	.	.	.	.	.	.	.	.
CCCCCCN1C[C@H](n2cc(-c3ccc(F)cc3)nn2)[C@@H](O)C[C@@H]1c1ccc(C)cc1	-8.7	-4.2	-3.7	-0.5	.	.	.	.	.	.	.	.
N#Cc1ccc(/C=C\c2nccc3c2[nH]c2ccccc23)cc1	26.2*	20.9*	7.7	3.9	32.9*	17.8	53.7*	17.9	35.7	13.0*	37.0*	56.0*
N#C/C(=C\c1cn(Cc2ccc(F)cc2)c2ccccc12)C(=O)NCc1ccco1	30.7*	78.5*	4.8	9.1*	62.6*	72.9*	100.4*	.	.	.	82.0*	85.2*
COc1ccc(C2=CC(c3ccco3)n3ncnc3N2)cc1 (centres undefined)	21.2*	28.3*	0.9	0.1	8.4	.	.	8.4	9.7	6.9	.	.
CN(CC(=O)Nc1c(Cl)cccc1Cl)C(=O)c1cc(S(=O)(=O)N(C)C)ccc1N1CCCC1	6.9	0.6	4.5	-3.4	.	.	.	.	.	.	.	.
COc1ccc(C(=O)NCC(=O)N/N=C/C(C)=C/c2ccccc2)cc1OC	1.8	20.9*	0.5	0.1	0.0	.	.	0.7	-2.3	-0.8	.	.
Cc1ccc(NC(=O)c2cc(N3C(=O)C=CC3=O)ccc2N2CCOCC2)cc1Cl	-0.6	32.3*	53.8*	-1.4	1.1	.	.	54.9*	18.3	97.3*	.	.	U2OS cAMP counter=-1.3;MC4R cAMP antag=41.4*
CC(C)(C)c1ccc(S(=O)(=O)NCCc2ccncc2)cc1	-4.7	2.0	-1.4	-1.9	-3.2	.	.	.	.	.	.	.
O=C1ON=C(c2ccccc2)/C1=C/c1ccc(O)c(O)c1	-14.6	4.3	8.7	-1.7	.	.	.	.	.	.	.	.
O=C(O)CSCC(=O)N1CCN(c2nc3cc(Cl)ccc3s2)CC1	0.2	10.9	3.1	-1.9	.	.	.	.	.	.	.	.
O=C(COC(=O)c1cccc(Br)c1)Nc1ccc2[nH]c(=O)[nH]c2c1	2.6	20.9*	6.6	6.1	.	.	.	0.5	-2.3	3.2	.	.
Cc1ccc(-c2cc3ncc(C#N)c(N)n3n2)cc1	-7.4	-14.6	16.9	4.7	6.2	.	.	.	.	.	.	.
COc1ccc(C(=O)c2sc3nc(-c4ccccc4)ccc3c2N)cc1	50.1*	40.4*	23.9	1.0	46.9*	51.8*	85.9*	52.0*	52.5*	5.8	72.8*	78.8*
CC(C)OC(=O)c1sc2nc(-c3ccccc3)ccc2c1N	24.4*	37.9*	6.7	9.5*	48.8*	48.3*	77.1*	42.0*	45.4	8.2	63.9*	73.5*
COc1ccc(C(=O)NCC2(c3ccc(OC)c(OC)c3)CCCC2)c(OC)c1	-9.8	-4.3	3.0	0.2	.	.	.	.	.	.	.	.
COCCN(C(=O)COC(=O)C(c1ccccc1)c1ccccc1)c1c(N)n(Cc2ccccc2)c(=O)[nH]c1=O	2.4	7.5	8.7	-2.3	.	.	.	.	.	.	.	.
O=C(Nc1cc(Cl)ccc1Oc1ccccc1)c1ccccc1F	-3.7	-10.3	17.2	0.3	-6.5	.	.	.	.	.	.	.
N#Cc1ccc(CN2CCN(CC(=O)NCCc3ccc(Cl)cc3Cl)CC2)cc1	-3.0	1.0	5.6	-0.4	.	.	.	.	.	.	.	.
O=Cc1s/c(=N\S(=O)(=O)c2ccccc2)n(CCCCl)c1Cl	85.3*	37.0*	45.9*	-4.7	30.1*	28.4*	1.7	42.1*	7.6	96.2*	96.2*	36.2*	U2OS cAMP counter=10.7;MC4R cAMP antag=19.0
CCC(=O)OCc1cc2cccc(C)c2[nH]c1=O	-7.9	3.3	6.8	0.3	-1.0	.	.	.	.	.	.	.
O=C1c2cccc3c(N4CCCCC4)ccc(c23)C(=O)N1c1ccccn1	6.4	7.5	0.6	-0.8	15.6	.	.	.	.	.	.	.
CCN1CCN(c2ccc(NC(=O)c3ccc([N+](=O)[O-])o3)cc2Cl)CC1	31.0*	12.5	-6.3	-3.2	29.9*	19.6	4.9	.	.	.	25.5*	15.9*
Cc1ccc(N(CC(=O)N2CCCC2)S(C)(=O)=O)c(C)c1	-5.3	0.1	11.7	-1.5	.	.	.	.	.	.	.	.
CCN(CC)c1ccc2c(c1)oc(=O)c1c(Cl)cc(=O)oc12	62.1*	49.9*	29.9*	-1.6	79.8*	86.8*	109.5*	50.9*	73.6*	73.1*	89.0*	83.9*	U2OS cAMP counter=6.7;MC4R cAMP antag=18.6

Assay outcomes as filed in PubChem.
